What was measured:
Integrin alpha-V/beta-3 = Integrin alpha-V/beta-3 (Homo sapiens, UniProt P05106+P06756); assay: Inhibition of binding to human Vitronectin receptor (integrin alphaV-beta3); assay type: protein-complex assay
Procedure, shortened: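 Scintillation proximity binding assay with lyophilized wheat germ agglutinin SPA beads. Receptor was αvβ3 integrin purified from HEK 293 cells overexpressing human recombinant αvβ3. Tracer was a 125I-labeled ligand, and test compounds were scored by displacement of its binding.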

[1] = biological target: Integrin alpha-IIb/beta-3 (Homo sapiens, UniProt P05106+P08514); assay: Inhibition of human alphaIIb-beta3 integrin in platelet aggregation assay
Integrin alpha-IIb/beta-3, sequence (P05106 27-788 limits assumed): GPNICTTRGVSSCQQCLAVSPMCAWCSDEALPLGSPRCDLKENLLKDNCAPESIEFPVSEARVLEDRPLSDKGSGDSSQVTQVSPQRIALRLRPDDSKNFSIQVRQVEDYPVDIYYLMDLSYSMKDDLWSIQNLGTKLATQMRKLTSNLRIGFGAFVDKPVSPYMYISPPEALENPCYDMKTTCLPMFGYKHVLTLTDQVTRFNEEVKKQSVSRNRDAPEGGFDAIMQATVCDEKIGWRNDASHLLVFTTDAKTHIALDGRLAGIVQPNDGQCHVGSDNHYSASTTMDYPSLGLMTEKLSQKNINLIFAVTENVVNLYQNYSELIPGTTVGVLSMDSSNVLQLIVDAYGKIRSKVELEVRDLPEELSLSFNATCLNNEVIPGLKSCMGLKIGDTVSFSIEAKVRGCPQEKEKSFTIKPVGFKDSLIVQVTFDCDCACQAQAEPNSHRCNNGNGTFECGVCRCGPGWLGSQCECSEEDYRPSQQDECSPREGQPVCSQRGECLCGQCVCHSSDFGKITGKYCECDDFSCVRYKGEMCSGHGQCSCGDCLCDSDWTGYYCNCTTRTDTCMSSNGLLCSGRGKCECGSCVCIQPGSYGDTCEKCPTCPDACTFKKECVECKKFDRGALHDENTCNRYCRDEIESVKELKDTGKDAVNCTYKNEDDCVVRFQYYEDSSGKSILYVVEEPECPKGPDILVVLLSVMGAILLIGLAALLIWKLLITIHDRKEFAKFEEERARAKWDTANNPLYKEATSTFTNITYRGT
Integrin alpha-IIb/beta-3, sequence (P08514 32-887 limits assumed): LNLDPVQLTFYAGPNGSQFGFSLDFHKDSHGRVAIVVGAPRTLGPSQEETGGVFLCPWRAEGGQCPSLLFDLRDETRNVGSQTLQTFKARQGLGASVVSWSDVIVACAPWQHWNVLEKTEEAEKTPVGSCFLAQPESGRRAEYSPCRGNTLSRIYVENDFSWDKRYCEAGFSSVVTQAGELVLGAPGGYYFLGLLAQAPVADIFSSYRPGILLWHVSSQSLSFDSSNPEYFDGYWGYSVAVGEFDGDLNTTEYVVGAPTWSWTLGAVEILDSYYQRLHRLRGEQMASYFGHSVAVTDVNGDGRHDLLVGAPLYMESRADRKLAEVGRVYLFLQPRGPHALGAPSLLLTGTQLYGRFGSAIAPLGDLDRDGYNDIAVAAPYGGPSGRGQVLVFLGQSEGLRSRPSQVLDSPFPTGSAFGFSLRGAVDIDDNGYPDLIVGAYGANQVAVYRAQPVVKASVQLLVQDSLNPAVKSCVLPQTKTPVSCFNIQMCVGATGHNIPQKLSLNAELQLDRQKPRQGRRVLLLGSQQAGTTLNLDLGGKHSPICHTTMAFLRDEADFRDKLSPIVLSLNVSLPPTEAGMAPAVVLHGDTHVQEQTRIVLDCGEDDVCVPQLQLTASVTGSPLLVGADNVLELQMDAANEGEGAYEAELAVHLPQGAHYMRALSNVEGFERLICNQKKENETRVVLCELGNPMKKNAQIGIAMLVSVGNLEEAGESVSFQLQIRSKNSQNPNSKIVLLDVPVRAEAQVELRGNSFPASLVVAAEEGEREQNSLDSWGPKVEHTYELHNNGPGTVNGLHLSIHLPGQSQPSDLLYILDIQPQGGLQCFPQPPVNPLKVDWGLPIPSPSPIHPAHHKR
Integrin alpha-IIb/beta-3, sequence (P08514 891-1039 limits assumed): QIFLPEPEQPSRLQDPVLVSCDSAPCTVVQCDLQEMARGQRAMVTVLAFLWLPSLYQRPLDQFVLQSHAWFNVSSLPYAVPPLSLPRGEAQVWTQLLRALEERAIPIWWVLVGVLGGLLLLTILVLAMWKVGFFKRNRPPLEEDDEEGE

Integrin alpha-V/beta-3, sequence (P05106 27-788 limits assumed): as the sequence (P05106 27-788 limits assumed) above
Integrin alpha-V/beta-3, sequence (P06756 31-889 limits assumed): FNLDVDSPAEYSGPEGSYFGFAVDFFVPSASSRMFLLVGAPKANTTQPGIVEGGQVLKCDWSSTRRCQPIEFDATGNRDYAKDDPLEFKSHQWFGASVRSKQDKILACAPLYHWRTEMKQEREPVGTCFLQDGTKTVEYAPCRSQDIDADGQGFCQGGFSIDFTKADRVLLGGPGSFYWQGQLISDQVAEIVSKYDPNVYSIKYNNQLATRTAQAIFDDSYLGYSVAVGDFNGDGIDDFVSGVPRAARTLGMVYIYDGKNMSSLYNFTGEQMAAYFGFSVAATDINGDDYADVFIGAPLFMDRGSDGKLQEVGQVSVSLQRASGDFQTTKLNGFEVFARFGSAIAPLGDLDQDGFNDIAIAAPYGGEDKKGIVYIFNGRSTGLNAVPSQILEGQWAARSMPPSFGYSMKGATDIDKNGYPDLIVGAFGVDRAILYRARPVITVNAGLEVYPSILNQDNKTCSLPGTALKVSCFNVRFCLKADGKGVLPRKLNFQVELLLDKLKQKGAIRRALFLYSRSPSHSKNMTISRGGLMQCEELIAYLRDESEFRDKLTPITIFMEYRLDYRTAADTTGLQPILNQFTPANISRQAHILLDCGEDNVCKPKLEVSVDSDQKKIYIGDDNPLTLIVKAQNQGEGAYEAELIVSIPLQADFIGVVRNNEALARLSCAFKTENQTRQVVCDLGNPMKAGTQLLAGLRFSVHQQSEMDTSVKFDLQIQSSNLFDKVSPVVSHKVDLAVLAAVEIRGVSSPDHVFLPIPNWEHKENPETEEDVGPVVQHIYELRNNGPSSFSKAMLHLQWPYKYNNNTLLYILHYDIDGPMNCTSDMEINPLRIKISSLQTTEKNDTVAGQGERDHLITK
Integrin alpha-V/beta-3, sequence (P06756 891-1048 limits assumed): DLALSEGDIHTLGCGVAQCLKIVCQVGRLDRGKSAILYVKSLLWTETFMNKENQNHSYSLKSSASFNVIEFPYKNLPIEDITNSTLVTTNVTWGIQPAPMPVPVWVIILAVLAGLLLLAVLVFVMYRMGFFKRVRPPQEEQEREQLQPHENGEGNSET

Row | SMILES | IC50 (Integrin alpha-V/beta-3) [nM] | IC50 [1] [nM]
1 | O=C(O)CC(NC(=O)CCCCc1ccc2c(n1)NCCC2)c1cncnc1 (stereo not drawn) | 3.3 | –
2 | N=C(N)NCCC[C@H](N)C(=O)NCC(=O)N[C@@H](CC(=O)O)C(=O)O | > 10000 | –
3 | CCCCS(=O)(=O)N[C@@H](Cc1ccc(OCCCCC2CCNCC2)cc1)C(=O)O [TIROFIBAN] | > 1000 | –

Continued, values first:

Row | IC50 (Integrin alpha-V/beta-3) [nM] | IC50 [1] [nM] | SMILES
4 | 0.08 | – | Nc1cccc(CCc2ccc(C(=O)NC[C@H](NS(=O)(=O)c3ccccc3)C(=O)O)cc2)n1
5 | > 1000 | – | O=C(NC[C@H](NS(=O)(=O)c1ccccc1)C(=O)O)c1ccc(N2CCNCC2)cc1
6 | 0.11 | – | CC1(C)[C@@H]2CC[C@@]1(CS(=O)(=O)N[C@@H](CNC(=O)c1ccc(CCc3ccc4c(n3)NCCC4)cc1)C(=O)O)C(=O)C2
7 | > 1000 | 10 | O=C(NC[C@H](NS(=O)(=O)c1ccccc1)C(=O)O)c1ccc(OCCC2CCNCC2)cc1

Reference: ChEMBL document CHEMBL1145915, “Molecular model of the alpha(IIb)beta(3) integrin” (J Med Chem, 2003)
